Assay results: ChEMBL document CHEMBL1156942, “Inhibitors of hepatitis C virus polymerase: synthesis and characterization of novel 2-oxy-6-fluoro-N-((S)-1-hydroxy-3-phenylpropan-2-yl)-benzamides” (Bioorg Med Chem Lett, 2010)
pIC50: −log10 of the molar value. The source made the active and inactive calls. No cut-off for these calls is given here.

tested on: Hepatitis C virus; test: Inhibition of HCV Con1 NS5B polymerase M414T mutant; assay type: functional, Hepacivirus hominis; details: isolate Con1
In short: (§1)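 Mutant Con1 NS5B (Δ21) at 30 nM was run in a de novo initiation assay with 100 nM heteropolymer RNA template and 0.25 mM trinucleotide initiator. Incubation: RT, 2 h, stopped with EDTA. Read-out: filter-bound label. IC50 from 10 twofold dilutions in duplicate; means of duplicates on two weighings.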

Row | Compound | pIC50
1 | CNC(=O)c1c(-c2ccc(F)cc2)oc2cc(N(CCO)S(C)(=O)=O)c(C3CC3)cc12 [NESBUVIR] | 7.22
2 | CCCCN(C)C(=O)c1c(F)cccc1OCC(=O)N[C@H](CO)Cc1ccccc1 | 5.00
3 | CC(C)(C)CC[C@@]1(C)CC(C2=NS(=O)(=O)c3cc(NS(C)(=O)=O)ccc3N2)=C(O)c2ccccc21 | 8.40

tested on: Hepatitis C virus; test: Inhibition of HCV Con1 NS5B polymerase G554D mutant; assay type: functional, Hepacivirus hominis; details: isolate Con1; in short: as §1

Row | Compound | pIC50
4 | CNC(=O)c1c(-c2ccc(F)cc2)oc2cc(N(CCO)S(C)(=O)=O)c(C3CC3)cc12 [NESBUVIR] | 7.30
5 | CCCCN(C)C(=O)c1c(F)cccc1OCC(=O)N[C@H](CO)Cc1ccccc1 | 3.92
6 | CC(C)(C)CC[C@@]1(C)CC(C2=NS(=O)(=O)c3cc(NS(C)(=O)=O)ccc3N2)=C(O)c2ccccc21 | 6.52

tested on: Hepatitis C virus; test: Selectivity ratio of IC50 for HCV Con1 NS5B polymerase G554D mutant to IC50 for HCV 1b Con1 NS5B polymerase; assay type: functional, Hepacivirus hominis, isolate Con1; details: not given

Row | Compound | Ratio IC50
7 | CCCCN(C)C(=O)c1c(F)cccc1OCC(=O)N[C@H](CO)Cc1ccccc1 | 150

tested on: Hepatitis C virus; test: Selectivity ratio of IC50 for HCV Con1 NS5B polymerase C316Y mutant to IC50 for HCV 1b Con1 NS5B polymerase; assay type: functional, Hepacivirus hominis, isolate Con1; details: not given

Row | Compound | Ratio IC50
8 | CCCCN(C)C(=O)c1c(F)cccc1OCC(=O)N[C@H](CO)Cc1ccccc1 | 100

tested on: Hepatitis C virus; test: Inhibition of HCV Con1 NS5B polymerase C316Y mutant; assay type: functional, Hepacivirus hominis; details: isolate Con1; in short: as §1

Row | Compound | pIC50
9 | CNC(=O)c1c(-c2ccc(F)cc2)oc2cc(N(CCO)S(C)(=O)=O)c(C3CC3)cc12 [NESBUVIR] | 5.70
10 | CCCCN(C)C(=O)c1c(F)cccc1OCC(=O)N[C@H](CO)Cc1ccccc1 | 4.05
11 | CC(C)(C)CC[C@@]1(C)CC(C2=NS(=O)(=O)c3cc(NS(C)(=O)=O)ccc3N2)=C(O)c2ccccc21 | 8.10

tested on: Hepatitis C virus genotype 4; test: Inhibition of HCV genotype 4 NS5B polymerase up to 200 uM; details: not given

Row | Compound | inhibition
12 | CCCCN(C)C(=O)c1c(F)cccc1OCC(=O)N[C@H](CO)Cc1ccccc1 | inactive

tested on: Hepatitis C virus genotype 2; test: Inhibition of HCV genotype 2 NS5B polymerase up to 200 uM; details: not given

Row | Compound | inhibition
13 | CCCCN(C)C(=O)c1c(F)cccc1OCC(=O)N[C@H](CO)Cc1ccccc1 | inactive

tested on: Hepatitis C virus; test: Inhibition of HCV Con1 NS5B polymerase C316N mutant; assay type: functional, Hepacivirus hominis; details: isolate Con1; in short: as §1

Row | Compound | pIC50
14 | CNC(=O)c1c(-c2ccc(F)cc2)oc2cc(N(CCO)S(C)(=O)=O)c(C3CC3)cc12 [NESBUVIR] | 6.92
15 | CCCCN(C)C(=O)c1c(F)cccc1OCC(=O)N[C@H](CO)Cc1ccccc1 | 6.05
16 | CC(C)(C)CC[C@@]1(C)CC(C2=NS(=O)(=O)c3cc(NS(C)(=O)=O)ccc3N2)=C(O)c2ccccc21 | 8.40

tested on: Hepatitis C virus; test: Inhibition of HCV 1a NS5B polymerase; assay type: functional, Hepatitis C virus subtype 1a; details: not given
In short: (§2)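 The buffer is 20 mM HEPES pH 7.3, 7.5 mM DTT, 10 mM MgCl2, 60 mM NaCl, RNasin, BSA, GTP/ATP/UTP, and CTP supplemented to 20 nM. It uses 100 nM heteropolymer RNA template and 0.25 mM trinucleotide initiator. Incubation is 2 h at room temperature, then stopped with EDTA, and filter-bound label is counted. IC50 comes from 10 twofold dilutions in duplicate, averaged over two separate weighings.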

Row | Compound | pIC50
17 | CNC(=O)c1c(-c2ccc(F)cc2)oc2cc(N(CCO)S(C)(=O)=O)c(C3CC3)cc12 [NESBUVIR] | 7.40
18 | CCCCN(C)C(=O)c1c(F)cccc1OCC(=O)N[C@H](CO)Cc1ccccc1 | 4.37
19 | CC(C)(C)CC[C@@]1(C)CC(C2=NS(=O)(=O)c3cc(NS(C)(=O)=O)ccc3N2)=C(O)c2ccccc21 | 8.52

tested on: Hepatitis C virus; test: Selectivity ratio of IC50 for HCV Con1 NS5B polymerase M414T mutant to IC50 for HCV 1b Con1 NS5B polymerase; assay type: functional, Hepacivirus hominis, isolate Con1; details: not given

Row | Compound | Ratio IC50
20 | CCCCN(C)C(=O)c1c(F)cccc1OCC(=O)N[C@H](CO)Cc1ccccc1 | 10

tested on: Hepatitis C virus; test: Inhibition of HCV Con1 NS5B polymerase; assay type: functional, Hepatitis C virus (isolate Con1); details: 1b; in short: as §2

Row | Compound | pIC50
21 | CCN(CC)C(=O)c1c(F)cccc1OCC(=O)N[C@H](CO)Cc1ccccc1 | 5.22
22 | O=C(COc1cccc(F)c1C(=O)N1CCCC1C1CCCCC1)N[C@H](CO)Cc1ccccc1 (stereo partly specified) | 5.40
23 | CC(C)CCN(C)C(=O)c1c(F)cccc1OCC(=O)N[C@H](CO)Cc1ccccc1 | 6.33
24 | C[S+]([O-])CCNC(=O)c1c(F)cccc1OCC(=O)N[C@H](CO)Cc1ccccc1 (stereo partly specified) | < 4.70
25 | CCCCNC(=O)c1c(F)cccc1OCC(=O)N[C@H](CO)Cc1ccccc1 | < 4.70
26 | COC(=O)[C@@H](Cc1ccccc1)N(C)C(=O)c1c(F)cccc1OCC(=O)N[C@H](CO)Cc1ccccc1 | 5.37
27 | O=C(COc1cccc(F)c1C(=O)NCCC1=CCCCC1)N[C@@H](CO)Cc1ccccc1 | < 4.70
28 | CCCN(C)C(=O)c1c(F)cccc1OCC(=O)N[C@H](CO)Cc1ccccc1 | 5.22
29 | O=C(COc1cccc(F)c1C(=O)N1CCCCCC1)N[C@H](CO)Cc1ccccc1 | 5.59
30 | CC1CCN(C(=O)c2c(F)cccc2OCC(=O)N[C@H](CO)Cc2ccccc2)CC1 | 5.64
31 | CCCN(CC)C(=O)c1c(F)cccc1OCC(=O)N[C@H](CO)Cc1ccccc1 | 5.64
32 | COC[C@H]1CCCN1C(=O)c1c(F)cccc1OCC(=O)N[C@H](CO)Cc1ccccc1 | 4.70
33 | CN(CCc1ccccc1)C(=O)c1c(F)cccc1OCC(=O)N[C@H](CO)Cc1ccccc1 | 4.70
34 | CC(C)(C)CCNC(=O)c1c(F)cccc1OCC(=O)N[C@H](CO)Cc1ccccc1 | < 4.70
35 | C[C@H](c1ccccc1)N(C)C(=O)c1c(F)cccc1OCC(=O)N[C@H](CO)Cc1ccccc1 | 6.37
36 | O=C(COc1cccc(F)c1C(=O)N1CCCC1Cc1ccccn1)N[C@H](CO)Cc1ccccc1 (stereo partly specified) | < 4.70
37 | O=C(COc1cccc(F)c1C(=O)NCCCCO)N[C@H](CO)Cc1ccccc1 | < 4.70
38 | COCCN(C(=O)c1c(F)cccc1OCC(=O)N[C@H](CO)Cc1ccccc1)C(C)C | 5.22
39 | O=C(COc1cccc(F)c1C(=O)N1CCCC1c1cccc(Cl)c1)N[C@H](CO)Cc1ccccc1 (stereo partly specified) | 5.72
40 | CCN(C(=O)c1c(F)cccc1OCC(=O)N[C@H](CO)Cc1ccccc1)C(C)C | 5.15

Row | Compound | pIC50
41 | CCCN(CC1CC1)C(=O)c1c(F)cccc1OCC(=O)N[C@H](CO)Cc1ccccc1 | 5.59
42 | CC(C)CCNC(=O)c1c(F)cccc1OCC(=O)N[C@H](CO)Cc1ccccc1 | < 4.70
43 | COC[C@H](Cc1ccccc1)NC(=O)COc1cccc(F)c1C(=O)NCCC1=CCCCC1 | < 4.70
44 | O=C(COc1cccc(F)c1C(=O)NCCC1=CCCCC1)N[C@H](CO)Cc1ccccc1 | 5.37
45 | O=C(COc1cccc(F)c1C(=O)NCCC1CCCCC1)N[C@H](CO)Cc1ccccc1 | < 4.70
46 | CCCN(CCC)C(=O)c1c(F)cccc1OCC(=O)N[C@H](CO)Cc1ccccc1 | 5.57
47 | O=C(COc1cccc(F)c1C(=O)N[C@H](CO)Cc1ccccc1)NCCC1=CCCCC1 | < 4.70
48 | COCCNC(=O)c1c(F)cccc1OCC(=O)N[C@H](CO)Cc1ccccc1 | < 4.70
49 | COC(=O)[C@H](c1ccccc1)N(C)C(=O)c1c(F)cccc1OCC(=O)N[C@H](CO)Cc1ccccc1 | 5.34
50 | CCOc1cc(CCNC(=O)c2c(F)cccc2OCC(=O)N[C@H](CO)Cc2ccccc2)ccc1OC | < 4.70
51 | O=C(COc1cccc(F)c1C(=O)N1CCCC1)N[C@H](CO)Cc1ccccc1 | < 4.70
52 | O=C(COc1cccc(F)c1C(=O)NCCc1ccccc1)N[C@H](CO)Cc1ccccc1 | < 4.70
53 | O=C(COc1cccc(F)c1C(=O)N1CCCCC1)N[C@H](CO)Cc1ccccc1 | < 4.70
54 | CCN(CCOC)C(=O)c1c(F)cccc1OCC(=O)N[C@H](CO)Cc1ccccc1 | 5.10
55 | COC[C@@H]1CCCN1C(=O)c1c(F)cccc1OCC(=O)N[C@H](CO)Cc1ccccc1 | 5.11
56 | C=CCN(CC=C)C(=O)c1c(F)cccc1OCC(=O)N[C@H](CO)Cc1ccccc1 | 5.66
57 | CCCCN(CC)C(=O)c1c(F)cccc1OCC(=O)N[C@H](CO)Cc1ccccc1 | 6.33
58 | CCOCCN(CCOCC)C(=O)c1c(F)cccc1OCC(=O)N[C@H](CO)Cc1ccccc1 | < 4.70
59 | O=C(COc1cccc(F)c1C(=O)N1CCC(c2ccccc2)C1)N[C@H](CO)Cc1ccccc1 (stereo partly specified) | 5.00
60 | CCCN(CCOC)C(=O)c1c(F)cccc1OCC(=O)N[C@H](CO)Cc1ccccc1 | 4.77

tested on: Hepatitis C virus genotype 3; test: Inhibition of HCV genotype 3 NS5B polymerase up to 200 uM; details: not given

Row | Compound | inhibition
61 | CCCCN(C)C(=O)c1c(F)cccc1OCC(=O)N[C@H](CO)Cc1ccccc1 | inactive
